Experiments:
Rattus norvegicus [1] = test: Antihypertensive activity in spontaneously hypertensive rats (SHR) measured by percentage fall in arterial pressure (AP) at 25 mg/kg administered intraperitoneally at 3 h; type: functional, Artery; details: route intraperitoneal
How it was run: (§1)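 Unanesthetized Okamoto-strain SHR, male and female, 8 weeks old, 300–350 g, systolic pressure ≥190 mmHg, heart rate 400–650 beats/min; five animals per dose. Given ip at 2.5 mL/kg, dissolved or suspended in normal saline or saline with 0.2% (carboxymethyl)cellulose and 1.0% Tween 80. Tail AP and CR recorded by mechanical transduction at set times; reported as percentage fall from control.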

Rattus norvegicus [2] = test: Antihypertensive activity in spontaneously hypertensive rats (SHR) measured by percentage fall in cardiac rhythm (CR) at 25 mg/kg administered intraperitoneally at 5 h; type: functional, Heart; details: route intraperitoneal
How it was run: (§2)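 Conscious SHR (Okamoto strain), 8 weeks old, male and female, 300–350 g, systolic BP ≥190 mmHg, CR 400–650 beats/min. Given ip or po at 2.5 mL/kg in normal saline or saline with 0.2% (carboxymethyl)cellulose and 1.0% Tween 80. Tail AP and CR recorded by mechanical transduction at 1, 3, 5 and 24 h, five animals per dose. Effect expressed as % fall versus control.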

Rattus norvegicus [3] = test: Antihypertensive activity in spontaneously hypertensive rats (SHR) measured by percentage fall in cardiac rhythm (CR) at 25 mg/kg administered intraperitoneally at 3 h; type: functional, Heart; details: route intraperitoneal; how it was run: as §1
Rattus norvegicus [4] = test: Antihypertensive activity in spontaneously hypertensive rats (SHR) measured by percentage fall in arterial pressure (AP) at 25 mg/kg administered intraperitoneally at 24 h; type: functional, Artery; details: route intraperitoneal; how it was run: as §1
Rattus norvegicus [5] = test: Antihypertensive activity in spontaneously hypertensive rats (SHR) measured by percentage fall in arterial pressure (AP) at 25 mg/kg administered intraperitoneally at 5 h; type: functional, Artery; details: route intraperitoneal; how it was run: as §1
Rattus norvegicus [6] = test: Antihypertensive activity in spontaneously hypertensive rats (SHR) measured by percentage fall in cardiac rhythm (CR) at 25 mg/kg administered intraperitoneally at 24 h; type: functional, Heart; details: route intraperitoneal; how it was run: as §1
Rattus norvegicus [7] = test: Antihypertensive activity in spontaneously hypertensive rats (SHR) measured by percentage fall in cardiac rhythm (CR) at 25 mg/kg administered intraperitoneally at 24 h;No significance; type: functional, organism-based; design: dose 25 mg/kg; details: Heart; how it was run: as §1
Rattus norvegicus [8] = test: Antihypertensive activity in spontaneously hypertensive rats (SHR) measured by percentage fall in arterial pressure (AP) at 25 mg/kg administered intraperitoneally at 3 h;No significance; type: functional, organism-based; design: dose 25 mg/kg; details: Artery; how it was run: as §1
Rattus norvegicus [9] = test: Antihypertensive activity in spontaneously hypertensive rats (SHR) measured by percentage fall in arterial pressure (AP) at 25 mg/kg administered intraperitoneally at 24 h;No significance; type: functional, organism-based; design: dose 25 mg/kg; details: Artery; how it was run: as §1
Rattus norvegicus [10] = test: Antihypertensive activity in spontaneously hypertensive rats (SHR) measured by percentage fall in cardiac rhythm (CR) at 25 mg/kg administered intraperitoneally at 5 h;No significance; type: functional, organism-based; design: dose 25 mg/kg; details: Heart; how it was run: as §2
Rattus norvegicus [11] = test: Antihypertensive activity in spontaneously hypertensive rats (SHR) measured by percentage fall in arterial pressure (AP) at 25 mg/kg administered intraperitoneally at 1 h; type: functional, Artery; details: route intraperitoneal; how it was run: as §1
Rattus norvegicus [12] = test: Antihypertensive activity in spontaneously hypertensive rats (SHR) measured by percentage fall in cardiac rhythm (CR) at 25 mg/kg administered intraperitoneally at 1 h; type: functional, Heart; details: route intraperitoneal; how it was run: as §1
Rattus norvegicus [13] = test: Percent fall in systolic blood pressure, directly measured on carotid (iv on the jugular vein) of spontaneously hypertensive rats at 1 mg/kg after 75 minutes; type: functional, Artery
How it was run: (§3)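 Anesthetized (sodium pentobarbital, 70 mg/kg) male and female Okamoto SHR, 8 weeks old, 300–350 g. Given iv into the jugular vein in normal saline. Arterial pressure and cardiac rhythm are recorded directly from the carotid by polygraph at set times after dosing. Each is expressed as percent change from the pre-dose control value.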

Rattus norvegicus [14] = test: Percent fall in systolic blood pressure, directly measured on carotid (iv on the jugular vein) of spontaneously hypertensive rats at 1 mg/kg after 10 minutes; type: functional, Artery; how it was run: as §3
Rattus norvegicus [15] = test: Percent fall in systolic blood pressure, directly measured on carotid (iv on the jugular vein) of spontaneously hypertensive rats at 1 mg/kg after 5 minutes; type: functional, Artery; how it was run: as §3
Rattus norvegicus [16] = test: Percent fall in systolic blood pressure, directly measured on carotid (iv on the jugular vein) of spontaneously hypertensive rats at 1 mg/kg after 60 minutes; type: functional, Artery; how it was run: as §3
Rattus norvegicus [17] = test: Percent fall in systolic blood pressure, directly measured on carotid (iv on the jugular vein) of spontaneously hypertensive rats at 1 mg/kg after 90 minutes; type: functional, Artery; how it was run: as §3
Rattus norvegicus [18] = test: Percent fall in systolic blood pressure, directly measured on carotid (iv on the jugular vein) of spontaneously hypertensive rats at 1 mg/kg after 30 minutes; type: functional, Artery; how it was run: as §3
Rattus norvegicus [19] = test: Percent fall in systolic blood pressure, directly measured on carotid (iv on the jugular vein) of spontaneously hypertensive rats at 1 mg/kg after 45 minutes; type: functional, Artery; how it was run: as §3
Rattus norvegicus [20] = test: Percent fall in systolic blood pressure, directly measured on carotid (iv on the jugular vein) of spontaneously hypertensive rats at 1 mg/kg after 15 minutes; type: functional, Artery; how it was run: as §3
Homo sapiens [21] = organism: Homo sapiens; test: In vitro inhibition of platelet aggregation induced by ADP-II (PRP incubated for 5 minutes at 37 degree C) at 10e-5 M; type: functional
How it was run: (§4)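 Human venous blood anticoagulated with 3.8% sodium citrate (1:9). PRP from centrifugation at 800 rpm for 10 min at room temperature. Count adjusted with PPP to […]. Compound in saline with 10% ethylene glycol is added to PRP and incubated at 37 °C before the agonist. Agonists: ADP 2×10^-5 M, AA 0.6 mM, PGH2 2.8 μM, adrenaline 0.6 μM. Born absorbance aggregometry; n = 5.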

Homo sapiens [22] = organism: Homo sapiens; test: In vitro inhibition of platelet aggregation induced by ADP-II (PRP incubated for 60 minutes at 37 degree C) at 10e-5 M; type: functional; details: 1 h; how it was run: as §4
Rattus norvegicus [23] = test: Antihypertensive activity in spontaneously hypertensive rats (SHR) measured by percentage fall in cardiac rhythm (CR) at 25 mg/kg administered intraperitoneally at 1 h;No significance; type: functional, organism-based; design: dose 25 mg/kg; details: Heart; how it was run: as §1
Rattus norvegicus [24] = test: Antihypertensive activity in spontaneously hypertensive rats (SHR) measured by percentage fall in cardiac rhythm (CR) at 25 mg/kg administered intraperitoneally at 3 h;No significance; type: functional, organism-based; design: dose 25 mg/kg; details: Heart; how it was run: as §2
Rattus norvegicus [25] = test: Antihypertensive activity in spontaneously hypertensive rats (SHR) measured by percentage fall in arterial pressure (AP) at 25 mg/kg administered intraperitoneally at 5 h;No significance; type: functional, organism-based; design: dose 25 mg/kg; details: Artery; how it was run: as §1
Homo sapiens [26] = organism: Homo sapiens; test: In vitro inhibition of platelet aggregation induced by […] (PRP incubated for 5 minutes at 37 degree C) at 10e-5 M; No significance; type: functional
Homo sapiens [27] = organism: Homo sapiens; test: In vitro inhibition of platelet aggregation induced by AA (PRP incubated for 60 minutes at 37 degree C) at 10e-5 M; No significance; type: functional; how it was run: as §4
Homo sapiens [28] = organism: Homo sapiens; test: In vitro inhibition of platelet aggregation induced by ADP-II (PRP incubated for 5 minutes at 37 degree C) at 10e-5 M; No significance; type: functional; how it was run: as §4

COc1ccc2[nH]c3c(NN=C(C)C)nncc3c2c1
Decrease in AP (Rattus norvegicus [1]): 13% | Decrease in CR (Rattus norvegicus [2]): -8% | Decrease in CR (Rattus norvegicus [3]): -11% | Decrease in AP (Rattus norvegicus [4]): 7% | Decrease in AP (Rattus norvegicus [5]): 14% | Decrease in CR (Rattus norvegicus [6]): -10%

COc1ccc2[nH]c3c(cnn4cnnc34)c2c1
Decrease in CR (Rattus norvegicus [3]): 10% | Decrease in CR (Rattus norvegicus [7]): No significant values | Decrease in AP (Rattus norvegicus [5]): 11% | Decrease in AP (Rattus norvegicus [8]): No significant values | Decrease in AP (Rattus norvegicus [9]): No significant values | Decrease in CR (Rattus norvegicus [10]): No significant values

CCOc1ccc2[nH]c3c(NN)nncc3c2c1
Decrease in AP (Rattus norvegicus [1]): 28% | Decrease in CR (Rattus norvegicus [2]): -9% | Decrease in CR (Rattus norvegicus [3]): -11% | Decrease in AP (Rattus norvegicus [4]): 5% | Decrease in AP (Rattus norvegicus [5]): 24% | Decrease in AP (Rattus norvegicus [11]): 29% | Decrease in CR (Rattus norvegicus [12]): -20%

NNc1[nH]ncc2c3cc(O)ccc3nc1-2
Decrease in blood pressure (Rattus norvegicus [13]): 56% | Decrease in blood pressure (Rattus norvegicus [14]): 44% | Decrease in blood pressure (Rattus norvegicus [15]): 33% | Decrease in blood pressure (Rattus norvegicus [16]): 67% | Decrease in blood pressure (Rattus norvegicus [17]): 56% | Decrease in blood pressure (Rattus norvegicus [18]): 56% | Decrease in blood pressure (Rattus norvegicus [19]): 56% | Decrease in blood pressure (Rattus norvegicus [20]): 60%

COc1ccc2c(c1)cc1c(NN)nncn12.Cl
Decrease in AP (Rattus norvegicus [11]): 9%

COc1ccc2c(c1)cc1c(NN)nncn12
inhibition at 10 µM (Homo sapiens [21]): 100% | inhibition at 10 µM (Homo sapiens [22]): 100%

COc1ccc2[nH]c3c(N/N=C\c4ccccc4)nncc3c2c1
Decrease in AP (Rattus norvegicus [1]): 6% | Decrease in CR (Rattus norvegicus [3]): -20% | Decrease in AP (Rattus norvegicus [5]): 8% | Decrease in CR (Rattus norvegicus [6]): -13%

CCOc1ccc2[nH]c3c(S)nncc3c2c1
Decrease in AP (Rattus norvegicus [1]): 5% | Decrease in CR (Rattus norvegicus [7]): No significant values | Decrease in CR (Rattus norvegicus [23]): No significant values | Decrease in AP (Rattus norvegicus [9]): No significant values | Decrease in CR (Rattus norvegicus [24]): No significant values | Decrease in CR (Rattus norvegicus [10]): No significant values | Decrease in AP (Rattus norvegicus [25]): No significant values | Decrease in AP (Rattus norvegicus [11]): 10%

COc1ccc2c(c1)cc1c(O)nncn12
inhibition (Homo sapiens [26]): No significant values | inhibition (Homo sapiens [27]): No significant values | inhibition (Homo sapiens [28]): No significant values | inhibition at 10 µM (Homo sapiens [22]): 100%

Reference: ChEMBL document CHEMBL1123757, “Selective thromboxane synthetase inhibitors and antihypertensive agents. New derivatives of 4-hydrazino-5H-pyridazino[4,5-b]indole, 4-hydrazinopyridazino[4,5-a]indole, and related compounds” (J Med Chem, 1987)
